# From ChEMBL document CHEMBL5154715, “Phenolic Lipids Derived from Cashew Nut Shell Liquid to Treat Metabolic Diseases” (J Med Chem, 2022)
# The source made the active and inactive calls. No cut-off for these calls is given here.
# Legend:
# Danio rerio [1] = test: In vivo agonist activity at human GFP-tagged PPARalpha in transgenic zebrafish assessed as increase in GFP expression in muscle at 1.5 uM measured after 14 hrs by microscopy
# Danio rerio [2] = test: In vivo agonist activity at human GFP-tagged PPARalpha in transgenic zebrafish assessed as increase in GFP expression in yolk sac at 1.5 uM measured after 14 hrs by microscopy
# Danio rerio [3] = test: In vivo agonist activity at human GFP-tagged PPARalpha in transgenic zebrafish assessed as increase in GFP expression in heart at 1.5 uM measured after 14 hrs by microscopy
# Danio rerio [4] = test: In vivo agonist activity at human GFP-tagged PPARalpha in transgenic zebrafish assessed as increase in GFP expression in brain at 1.5 uM measured after 14 hrs by microscopy
# [5] = Tmax in C57BL/6 mouse at 40 mg/kg, ip […] by LC-MS/MS analysis; format: ADME, organism-based; settings: in vivo
# [6] = Terminal half life in C57BL/6 mouse at 40 mg/kg, ip […] by LC-MS/MS analysis; format: ADME, organism-based; settings: in vivo, read-out: beta t1/2 (converted)
# [7] = Elimination rate constant in C57BL/6 mouse at 100 mg/kg, po […] by LC-MS/MS analysis; format: ADME, organism-based; settings: in vivo
# Danio rerio [8] = test: In vivo agonist activity at human GFP-tagged PPARalpha in transgenic zebrafish assessed as increase in GFP expression in muscle at 0.5 uM measured after 14 hrs by microscopy
# [9] = Tmax in C57BL/6 mouse at 100 mg/kg, po measured upto 24 hrs by LC-MS/MS analysis; settings: in vivo
# [10] = Cmax in C57BL/6 mouse at 100 mg/kg, po measured upto 24 hrs by LC-MS/MS analysis; format: ADME, organism-based; parameters: time < 24 hrs, dose 100 mg/kg, route po; settings: in vivo
# Summary of the method: (§1)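 Single oral dose given in peanut butter pellets to WT male C57Bl/6 mice acclimated 7 days to drug-free pellets; n = 4 per time point. Saphenous blood at 0.25–2 h, terminal collection at 4–38 h. Plasma extracted with methanol containing internal standard, LC-MS/MS with negative-ion ESI MRM. Parameters reported as mean ± SEM; Frel is oral vs IP.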
# [11] = AUC (0 to infinity) in C57BL/6 mouse at 100 mg/kg, po […] by LC-MS/MS analysis; format: ADME, organism-based; parameters: dose 100 mg/kg, route po; settings: in vivo
# [12] = Relative bioavailability in C57BL/6 mouse at 100 mg/kg […] by LC-MS/MS analysis; format: ADME, organism-based; settings: in vivo
# Danio rerio [13] = test: In vivo agonist activity at human GFP-tagged PPARalpha in transgenic zebrafish assessed as increase in GFP expression in heart at 0.5 uM measured after 14 hrs by microscopy
# [14] = AUC (0 to infinity) in C57BL/6 mouse at 40 mg/kg, ip measured upto 24 hrs by LC-MS/MS analysis; format: ADME, organism-based; parameters: time < 24 hrs, dose 40 mg/kg, route ip; settings: in vivo
# Summary of the method: (§2)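 Single IP dose in 5% DMSO/5% Tween-80/90% saline to WT male C57Bl/6 mice, 7–10 months old; n = 4 per time point. Saphenous sampling at 0.08–0.5 h, then terminal trunk blood at 1–6 h. Plasma extracted with methanol plus internal standard and analyzed by LC-MS/MS; mean ± SEM.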
# Danio rerio [15] = test: In vivo agonist activity at human GFP-tagged PPARalpha in transgenic zebrafish assessed as increase in GFP expression in yolk sac at 0.5 uM measured after 14 hrs by microscopy
# [16] = target: T1, Peroxisome proliferator-activated receptor gamma (Mus musculus) (UniProt P37238); test: Agonist activity at human PPARgamma in mouse 3T3-L1 cells assessed as induction of Glut4 mRNA expression at 25 uM incubated for 11 days by quantitative real-time PCR analysis; settings: filed as agonist, time 11.0 day
# T1 sequence (whole entry): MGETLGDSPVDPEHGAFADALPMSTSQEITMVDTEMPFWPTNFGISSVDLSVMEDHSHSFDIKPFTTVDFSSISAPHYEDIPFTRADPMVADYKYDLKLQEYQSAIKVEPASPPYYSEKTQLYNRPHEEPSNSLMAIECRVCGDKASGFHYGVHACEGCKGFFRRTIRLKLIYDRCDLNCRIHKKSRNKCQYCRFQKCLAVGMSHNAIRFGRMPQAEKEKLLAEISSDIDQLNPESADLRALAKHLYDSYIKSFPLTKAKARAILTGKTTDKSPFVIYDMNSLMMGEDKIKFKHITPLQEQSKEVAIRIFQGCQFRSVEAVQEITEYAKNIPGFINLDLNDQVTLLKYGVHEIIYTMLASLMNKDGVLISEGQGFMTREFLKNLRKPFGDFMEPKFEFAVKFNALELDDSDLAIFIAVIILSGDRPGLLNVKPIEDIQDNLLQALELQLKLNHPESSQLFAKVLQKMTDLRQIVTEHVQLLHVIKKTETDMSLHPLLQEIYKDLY
# Danio rerio [17] = test: In vivo agonist activity at human GFP-tagged PPARalpha in transgenic zebrafish assessed as increase in GFP expression in brain at 0.5 uM measured after 14 hrs by microscopy
# [18] = target: T1, Peroxisome proliferator-activated receptor gamma (Mus musculus); test: Agonist activity at human PPARgamma in mouse 3T3-L1 cells assessed as induction of Adipoq-mRNA expression at 25 uM incubated for 11 days by quantitative real-time PCR analysis; settings: filed as agonist, time 11.0 day
# [19] = Elimination rate constant in C57BL/6 mouse at 40 mg/kg, ip measured upto 24 hrs by LC-MS/MS analysis; format: ADME, organism-based; settings: in vivo
# Summary of the method: as §2
# [20] = Terminal half life in C57BL/6 mouse at 100 mg/kg, po measured upto 24 hrs by LC-MS/MS analysis; format: ADME, organism-based; settings: in vivo, read-out: beta t1/2 (converted)
# Summary of the method: as §1
SMILES,Activity (Danio rerio [1]),Activity (Danio rerio [2]),Activity (Danio rerio [3]),Activity (Danio rerio [4]),Tmax [5] [h],half-life [6] [h],k el [7] [s⁻¹],Activity (Danio rerio [8]),Tmax [9] [h],Cmax [10] [µg/mL],AUC(0-inf) [11] [µg·h/mL],bioavailability [12] [%],Activity (Danio rerio [13]),AUC(0-inf) [14] [µg·h/mL],Activity (Danio rerio [15]),Activity [16],Activity (Danio rerio [17]),Activity [18],k el at 24 h [19] [s⁻¹],half-life [20] [h]
CCCCCCCCCCCCCCCc1cccc(OC(C)=O)c1C(=O)O,Active,Active,Active,Active,,,,,,,,,,,,,,,,
CCCCCCCCCCCCCCCc1cccc(OC(C)(C)C(=O)O)c1,,,,,0.5,4,8.28e-05,Active,4,76,717,38,Active,748,Active,Active,Active,Active,4.83e-05,2.3
